{"data": "Results from different studies", "Melanocortin receptor 3": "Melanocortin receptor 3 (Mus musculus, UniProt P33033)", "Grm8": "Metabotropic glutamate receptor 8 (Grm8, Rattus norvegicus, UniProt P70579)", "TLR7": "Toll-like receptor 7 (TLR7, Homo sapiens, UniProt Q9NYK1)", "CHRM1": "Muscarinic acetylcholine receptor M1 (CHRM1, Homo sapiens, UniProt P11229)", "note": "Lines come from different studies, so protocols differ. pEC50: −log10 of the molar value."}
{"SMILES": "CCCC[C@H](NC(=O)[C@@H](NC(=O)[C@@H](N)Cc1ccc(O)cc1)C(C)C)C(=O)NCC(=O)N[C@@H](Cc1c[nH]cn1)C(=O)N[C@@H](Cc1ccccc1)C(=O)N[C@@H](CCCNC(=N)N)C(=O)N[C@H](Cc1c[nH]c2ccccc12)C(=O)N[C@@H](CC(=O)O)C(=O)N[C@@H](CCCNC(=N)N)C(=O)N[C@@H](Cc1ccccc1)C(=O)NCC(=O)O", "target": "Melanocortin receptor 3", "read-out": "reporter gene", "mode": "agonist", "pEC50": 7.40}
{"SMILES": "COC(=O)c1ccc(-n2c(C)cc(C(=O)CSc3ccc(NC(C)=O)cc3)c2C)cc1", "target": "Grm8", "read-out": "calcium signal", "mode": "positive allosteric modulator", "pEC50": 6.07}
{"SMILES": "CSCC[C@H](NC(=O)[C@@H](NC(=O)[C@@H](N)Cc1ccc(O)cc1)C(C)C)C(=O)NCC(=O)N[C@@H](Cc1c[nH]cn1)C(=O)N[C@@H](Cc1ccccc1)C(=O)N[C@@H](CCCNC(=N)N)C(=O)N[C@@H](Cc1c[nH]c2ccccc12)C(=O)O", "target": "Melanocortin receptor 3", "read-out": "reporter gene", "mode": "agonist", "pEC50": 5.55}
{"SMILES": "CCCCOc1nc(N)c2[nH]c(=O)n(CCN3CCNCC3)c2n1", "target": "TLR7", "read-out": "reporter gene", "mode": "agonist", "pEC50": 5.00}
{"SMILES": "CC(=O)c1cc([N+](=O)[O-])c(Sc2cccc(Cl)c2Cl)s1", "target": "Collagenase 3 (MMP13, Homo sapiens, UniProt P45452)", "read-out": "enzyme activity", "mode": "inhibitor", "pEC50": "< 4.30"}
{"SMILES": "CCn1c(-c2nc3ccc(C(=O)N4CCCC(N)C4)cc3n2C)cc2ccccc21 (centres unmarked)", "target": "CHRM1", "read-out": "calcium signal", "mode": "agonist", "pEC50": 4.80}
{"SMILES": "CCCC[C@H](NC(=O)[C@@H](NC(=O)[C@@H](N)Cc1ccc(O)cc1)C(C)C)C(=O)NCC(=O)N[C@@H](Cc1c[nH]cn1)C(=O)N[C@@H](Cc1ccccc1)C(=O)N[C@@H](CCCN=C(N)N)C(=O)N[C@@H](Cc1c[nH]c2ccccc12)C(=O)N[C@@H](CC(=O)O)C(=O)N[C@@H](CCCN=C(N)N)C(=O)N[C@@H](Cc1ccccc1)C(=O)NCC(=O)O", "target": "Melanocortin receptor 3", "read-out": "reporter gene", "mode": "agonist", "pEC50": 7.17}
{"SMILES": "CCNC(=O)C1OC(n2cnc3c(N)nc(NN=CC4CCC=CO4)nc32)C(O)C1O (centres unmarked)", "target": "Adenosine receptor A2b (ADORA2B, Homo sapiens, UniProt P29275)", "read-out": "GTPγS binding", "mode": "agonist", "setting": "cell membranes", "pEC50": 4.51}
{"SMILES": "CCn1c(-c2nc3cc(C(=O)N4CCC[C@@H](N)C4)cc(OC)c3n2C)cc2cccnc21", "target": "CHRM1", "read-out": "calcium signal", "mode": "agonist", "pEC50": 5.10}
{"SMILES": "C[C@]12CCC3=C4CCC(=O)C=C4CC[C@H]3[C@@H]1CC[C@@]2(O)CC#N", "target": "Progesterone receptor (PGR, Homo sapiens, UniProt P06401)", "read-out": "reporter gene", "mode": "agonist", "pEC50": 8.44}
{"SMILES": "CC[C@@H]1SC2(CCN(C)CC2)NC1=O", "target": "Muscarinic acetylcholine receptor M4 (Rattus norvegicus, UniProt P08485)", "read-out": "calcium signal", "mode": "agonist", "pEC50": "< 4.30"}
{"SMILES": "N[C@@H](CCC(=O)O)C(=O)O", "target": "Grm8", "read-out": "ion flux", "mode": "agonist", "pEC50": 5.20}
{"SMILES": "CCCCOc1nc(N)c2[nH]c(=O)n(C3CNC3)c2n1", "target": "TLR7", "read-out": "reporter gene", "mode": "agonist", "pEC50": 3.54}
{"SMILES": "CSCC[C@H](N)C(=O)NCC(=O)N[C@@H](Cc1c[nH]cn1)C(=O)N[C@@H](Cc1ccccc1)C(=O)N[C@@H](CCCNC(=N)N)C(=O)N[C@@H](Cc1c[nH]c2ccccc12)C(=O)O", "target": "Melanocortin receptor 3", "read-out": "reporter gene", "mode": "agonist", "pEC50": 4.65}
